According to ChEMBL document CHEMBL1123985, “Oral absorption of cephalosporin antibiotics. 1. Synthesis, biological properties, and oral bioavailability of 7-(arylacetamido)-3-chloro cephalosporins in animals” (J Med Chem, 1988):
Converted amounts (≈) assume the structure as drawn.

How the values were obtained:
Mus musculus [1] = assay: Efficacy against mouse infected ip with park strain of Streptococcus pneumoniae administered po to 19-21-g random sex ICR mice at 1 hr and 5 hr; assay type: functional
Method in brief: (§1)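 ICR mice, random sex, 19-21 g, challenged ip with 50-500 LC50 from a frozen organism pool; compound given sc or po at 1 and 5 h after challenge, five 2-fold dose levels, eight mice per level; ED50 derived.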

Staphylococcus aureus [2] = assay: Minimum inhibitory concentration against V41 strain of Staphylococcus aureus; assay type: functional
[3] = Oral bioavailability in mouse; assay type: ADME, organism-based; details: in vivo
Method in brief: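 Male Cox mice given water and liquid diet overnight; 20 mg/kg in saline (2 mg/mL) sc or orally; urine from collection cages plus bladder contents over 2 h; activity by agar well assay with Bacillus subtilis ATCC 6633. Bioavailability from percent dose excreted in urine after oral vs parenteral dosing.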

Streptococcus pneumoniae [4] = assay: Minimum inhibitory concentration against park strain of Streptococcus pneumoniae
Staphylococcus aureus [5] = assay: Minimum inhibitory concentration against S13E strain of Staphylococcus aureus; assay type: functional
Mus musculus [6] = assay: Efficacy against mouse infected ip with C203 strain of Streptococcus pyogenes, administered sc to 19-21-g random sex ICR mice at 1 hr and 5 hr; assay type: functional; method in brief: as §1
Mus musculus [7] = assay: Efficacy against mouse infected ip with 3055 strain of Staphylococcus aureus, administered sc to 19-21-g random sex ICR mice at 1 hr and 5 hr; assay type: functional; method in brief: as §1
Klebsiella aerogenes = assay: Minimum inhibitory concentration against EB17 strain of Enterobacter aerogenes; assay type: functional
[8] = Minimum inhibitory concentration against sens CL strain of Haemophilus influenzae; assay type: functional
[9] = test system: Staphylococcus epidermidis; assay: Minimum inhibitory concentration against 222 strain of Staphylococcus epidermidis; assay type: functional
[10] = Minimum inhibitory concentration against N9 strain of Shigella sonnei; assay type: functional
Streptococcus pyogenes [11] = assay: Minimum inhibitory concentration against Streptococcus pyogenes C203; assay type: functional
Mus musculus [12] = assay: Efficacy against mouse infected ip with C203 strain of Streptococcus pyogenes, administered po to 19-21-g random sex ICR mice at 1 hr and 5 hr; assay type: functional; method in brief: as §1
Salmonella = assay: Minimum inhibitory concentration against X514 strain of Salmonella; assay type: functional
Staphylococcus aureus [13] = assay: Minimum inhibitory concentration against 3055 strain of Staphylococcus aureus
Mus musculus [14] = assay: Efficacy against mouse infected ip with park strain of Streptococcus pneumoniae administered sc to 19-21-g random sex ICR mice at 1 hr and 5 hr; assay type: functional; method in brief: as §1
Klebsiella pneumoniae = assay: Minimum inhibitory concentration against X68 strain of Klebsiella pneumoniae; assay type: functional
Streptococcus pyogenes [15] = assay: Minimum inhibitory concentration against C203 strain of Streptococcus pyogenes
[16] = test system: Staphylococcus epidermidis; assay: Minimum inhibitory concentration against Epil strain of Staphylococcus epidermidis; assay type: functional
Streptococcus pneumoniae [17] = assay: Minimum inhibitory concentration against Park strain of Streptococcus pneumoniae; assay type: functional
[18] = Minimum inhibitory concentration against res 76 strain of Haemophilus influenzae; assay type: functional
Mus musculus [19] = assay: Efficacy against mouse infected ip with 3055 strain of Staphylococcus aureus, administered po to 19-21-g random sex ICR mice at 1 hr and 5 hr; assay type: functional; method in brief: as §1
Staphylococcus aureus [20] = assay: Minimum inhibitory concentration against X1.1 strain of Staphylococcus aureus; assay type: functional
Escherichia coli = assay: Minimum inhibitory concentration against EC14 strain Escherichia coli; assay type: functional
[21] = Percent of urinary recovery in rats after, sc administration of single 20 mg/kg dose in solution (N,range); assay type: ADME, organism-based; set-up: dose 20 mg/kg, route subcutaneous; details: rat, urine, read-out: Recovery
Method in brief: (§2)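 Male Wistar rats (200-300 g), jugular-cannulated, upper GI emptied by light cycle; 20 mg/kg in saline (6 mg/mL) sc or orally. Urine collected in wire-bottom cages, assayed by B. subtilis agar well method. Mean ± SD recovery with N and range; bioavailability = oral over mean sc recovery.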

[22] = Percent of urinary recovery in rats after, oral administration of single 20 mg/kg dose in solution (N,range); assay type: ADME, organism-based; set-up: dose 20 mg/kg, route oral; details: rat, urine, read-out: Recovery; method in brief: as §2
[23] = Bioavailability in rat; assay type: ADME, organism-based; details: in vivo; method in brief: as §2
[24] = Mean plasma levels in rats 2 hr after iv administration of 100 mg/kg of probenecid 5 min prior to test compound; assay type: ADME, organism-based; set-up: dose 100 mg/kg, route intravenous; details: rat, read-out: Plasma level
Method in brief: (§3)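 Rats, jugular vein cannulated (two per group), test compound iv 20 mg/kg; probenecid 100 mg/kg iv 5 min before in treated groups. Heparinized plasma sampled at 5, 20, 40 min and 1, 2, 3 h, assayed microbiologically (B. subtilis agar well). AUC 0-3 h in μg min/mL; half-life in min.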

[25] = Mean plasma levels in rats 1 hr after iv administration of 100 mg/kg of probenecid 5 min prior to test compound; assay type: ADME, organism-based; set-up: dose 100 mg/kg, route intravenous; details: rat, read-out: Plasma level; method in brief: as §3
[26] = Mean plasma levels in rats 20 min after iv administration of 100 mg/kg of probenecid 5 min prior to test compound; assay type: ADME, organism-based; set-up: dose 100 mg/kg, route intravenous; details: rat, read-out: Plasma level; method in brief: as §3
[27] = Mean plasma levels in rats at a time 5 min after iv administration of 100 mg/kg of probenecid 5 min prior to test compound; assay type: ADME, organism-based; set-up: dose 100 mg/kg, route intravenous; details: rat, read-out: Plasma level; method in brief: as §3
[28] = Mean plasma levels in rats 3h after intravenous administration of 20 mg/kg of compound; assay type: ADME, organism-based; set-up: dose 20 mg/kg, route intravenous; details: rat, read-out: Plasma level; method in brief: as §3
[29] = Area under plasma concentration vs time curve observed in Rhesus monkeys after, iv administration of single 30 mg/kg dose; assay type: ADME, organism-based, Macaca mulatta; set-up: dose 30 mg/kg, route intravenous; details: rhesus monkey
Method in brief: (§4)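 Rhesus monkeys, adult males, six animals per compound, each given drug orally and iv; fasted overnight. Single 30 mg/kg solution doses, by nasogastric tube (in water) or saphenous vein (in isotonic lactated Ringer). Plasma sampled at intervals, frozen at -70 °C, antibacterial activity by microbiological assay. AUC in μg min/mL; oral bioavailability from oral vs iv AUC.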

[30] = Area under plasma concentration vs time curve observed in rats for 0-3 h; assay type: ADME; set-up: time < 3 hr; details: rat; method in brief: as §3
Canis familiaris [31] = assay: Area under plasma concentration vs time curve observed in female mongrel dogs after, iv administration of single 15 mg/kg dose; assay type: ADME, organism-based, Canis lupus familiaris; set-up: dose 15 mg/kg, route intravenous; details: dog, in vivo
Method in brief: (§5)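 Six female mongrel dogs (14-23 kg) fasted overnight, bladder catheterized; single 15 mg/kg solution doses by stomach tube (in water, total 500 mL) or cephalic vein (saline or pH 6.0 NaCl/phosphate/acetate buffer). Plasma sampled at intervals; activity by disk-plate agar diffusion against E. coli MB 3804, standards in dog serum or buffer. AUC μg min/mL, mean ± SEM; BA from iv vs po AUC and urinary recovery.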

[32] = dose in urine (24-h urine excretion) in female mongrel dogs after, oral administration of single 15 mg/kg dose; assay type: ADME, organism-based, Canis lupus familiaris; set-up: dose 15 mg/kg, route oral; details: dog
Method in brief: (§6)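 Female mongrel dogs (n=6), bladder catheter; urine collected at intervals after single 15 mg/kg iv or oral solution dose, frozen; antibiotic activity by disk-plate agar diffusion against E. coli MB 3804 with standards in pH 6.0 buffer; percent of dose recovered in urine.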

[33] = dose in urine (24-h urine excretion) in female mongrel dogs after, iv administration of single 15 mg/kg dose; assay type: ADME, organism-based, Canis lupus familiaris; set-up: dose 15 mg/kg, route intravenous; details: dog; method in brief: as §6
[34] = Oral bioavailability in Rhesus monkey; assay type: ADME, organism-based, Macaca mulatta; details: in vivo; method in brief: as §4
in vivo = details: rat
[35] = Mean plasma levels in rats 40 min after iv administration of 100 mg/kg of probenecid 5 min prior to test compound; assay type: ADME, organism-based; set-up: dose 100 mg/kg, route intravenous; details: rat, read-out: Plasma level; method in brief: as §3
Canis familiaris [36] = assay: Area under plasma concentration vs time curve observed in female mongrel dogs after, oral administration of single 15 mg/kg dose; assay type: ADME, organism-based, Canis lupus familiaris; set-up: dose 15 mg/kg, route oral; details: dog, in vivo; method in brief: as §5
[37] = Area under plasma concentration vs time curve observed in Rhesus monkeys after oral administration of single 30 mg/kg dose; assay type: ADME, organism-based, Macaca mulatta; set-up: dose 30 mg/kg, route oral; details: rhesus monkey; method in brief: as §4
[38] = Half-life of the compound; assay type: ADME; method in brief: as §3

Structure (SMILES): N[C@@H](C(=O)N[C@@H]1C(=O)N2C(C(=O)O)=C(Cl)CS[C@H]12)c1ccccc1 [CEFACLOR ANHYDROUS]
- ED50 (Mus musculus [1]): 10.7 mg/kg
- MIC (Staphylococcus aureus [2]): 16 µg/mL (≈ 43.5 µM)
- bioavailability [3]: 76%
- MIC (Streptococcus pneumoniae [4]): 2 µg/mL (≈ 5.44 µM)
- MIC (Staphylococcus aureus [5]): 64 µg/mL (≈ 174 µM)
- ED50 (Mus musculus [6]): 1.25 mg/kg
- ED50 (Mus musculus [7]): 1.32 mg/kg
- MIC (Klebsiella aerogenes): 16 µg/mL (≈ 43.5 µM)
- MIC [8]: 1 µg/mL (≈ 2.72 µM)
- MIC [9]: 4 µg/mL (≈ 10.9 µM)
- MIC [10]: 4 µg/mL (≈ 10.9 µM)
- MIC (Streptococcus pyogenes [11]): 0.25 µg/mL (≈ 0.68 µM)
- ED50 (Mus musculus [12]): 1.25 mg/kg
- MIC (Salmonella): 0.5 µg/mL (≈ 1.36 µM)
- MIC (Staphylococcus aureus [13]): 1 µg/mL (≈ 2.72 µM)
- ED50 (Mus musculus [14]): 11.5 mg/kg
- MIC (Klebsiella pneumoniae): 1 µg/mL (≈ 2.72 µM)
- MIC (Streptococcus pyogenes [15]): 0.25 µg/mL (≈ 0.68 µM)
- MIC [16]: 8 µg/mL (≈ 21.8 µM)
- MIC (Streptococcus pneumoniae [17]): 0.5 µg/mL (≈ 1.36 µM)
- MIC [18]: 2 µg/mL (≈ 5.44 µM)
- ED50 (Mus musculus [19]): 1.36 mg/kg
- MIC (Staphylococcus aureus [20]): 1 µg/mL (≈ 2.72 µM)
- MIC (Escherichia coli): 1 µg/mL (≈ 2.72 µM)

Structure (SMILES): CC1(C)S[C@@H]2[C@H](NC(=O)COc3ccccc3)C(=O)N2[C@H]1C(=O)O [PENICILLIN V]
- dose excreted [21]: 22.5%
- ED50 (Mus musculus [1]): 2.8 mg/kg
- dose excreted [22]: 2.6%
- bioavailability [23]: 11.6%
- MIC (Staphylococcus aureus [2]): 32 µg/mL (≈ 91.3 µM)
- bioavailability [3]: 29%
- concentration at 2 h [24]: 800 ng/mL
- concentration at 1 h [25]: 6800 ng/mL
- MIC (Streptococcus pneumoniae [4]): 0.02 µg/mL (≈ 0.0571 µM)
- MIC (Staphylococcus aureus [5]): 16 µg/mL (≈ 45.7 µM)
- concentration at 20 min [26]: 30400 ng/mL
- concentration at 5 min [27]: 59000 ng/mL
- ED50 (Mus musculus [6]): 0.16 mg/kg
- concentration at 3 h [28]: < 300 ng/mL
- AUC [29]: 43000 ng·h/mL
- AUC at 3 h [30]: 32000 ng·h/mL
- ED50 (Mus musculus [7]): 0.04 mg/kg
- MIC (Klebsiella aerogenes): > 128 µg/mL
- MIC [8]: 64 µg/mL (≈ 183 µM)
- MIC [9]: 0.06 µg/mL (≈ 0.171 µM)
- AUC (Canis familiaris [31]): 25300 ng·h/mL
- dose excreted [32]: 4.9%
- MIC [10]: > 128 µg/mL
- dose excreted [33]: 32%
- MIC (Streptococcus pyogenes [11]): 0.06 µg/mL (≈ 0.171 µM)
- ED50 (Mus musculus [12]): 0.62 mg/kg
- MIC (Salmonella): > 128 µg/mL
- bioavailability [34]: 5.5%
- MIC (Staphylococcus aureus [13]): 0.04 µg/mL (≈ 0.114 µM)
- bioavailability (in vivo): 34%
- ED50 (Mus musculus [14]): 2.1 mg/kg
- MIC (Klebsiella pneumoniae): > 128 µg/mL
- MIC (Streptococcus pyogenes [15]): 0.06 µg/mL (≈ 0.171 µM)
- concentration at 40 min [35]: 14100 ng/mL
- MIC [16]: 0.125 µg/mL (≈ 0.357 µM)
- AUC (Canis familiaris [36]): 3000 ng·h/mL
- AUC [37]: 2330 ng·h/mL
- MIC (Streptococcus pneumoniae [17]): 16 µg/mL (≈ 45.7 µM)
- MIC [18]: > 128 µg/mL
- ED50 (Mus musculus [19]): 0.5 mg/kg
- MIC (Staphylococcus aureus [20]): 0.06 µg/mL (≈ 0.171 µM)
- half-life [38]: 19.4 min
- MIC (Escherichia coli): > 128 µg/mL
